m5-HT2A agonist: mouse Htr2a agonists via beta-arrestin recruitment, primary screen, cell-based, luminescence; AID 624169, 2012; 360,000 tested, 0.66% active; 5-hydroxytryptamine receptor 2A (Mus musculus), P35363; CHO-K1 mHTR2A beta-arrestin complementation; percent of 30 µM serotonin response; activation, % at 7.6 µM;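 active = activation above a run cutoff, the mean activation of all tested compounds plus 3 SD, cut at about 14% in these data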;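 note: 0% = plate median of compound wells and 100% = 30 µM serotonin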
EBI2 block: EBI2 receptor antagonists, beta-arrestin recruitment, primary screen, cell-based, luminescence, 7a,25-OHC stimulation, uHTS; G-protein coupled receptor 183 (Homo sapiens), P32249; 7a,25-OHC stimulated; inhibition, % at 5 µM; 360,000 tested, 0.81% active; in the data active = inhibition above about 38%;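 note: enzyme fragment complementation signal reports receptor beta-arrestin coupling in cells; 0% = agonist plus DMSO wells and 100% = wells without agonist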
Target sequence (P32249 whole entry, looked up, the tested form may be a part): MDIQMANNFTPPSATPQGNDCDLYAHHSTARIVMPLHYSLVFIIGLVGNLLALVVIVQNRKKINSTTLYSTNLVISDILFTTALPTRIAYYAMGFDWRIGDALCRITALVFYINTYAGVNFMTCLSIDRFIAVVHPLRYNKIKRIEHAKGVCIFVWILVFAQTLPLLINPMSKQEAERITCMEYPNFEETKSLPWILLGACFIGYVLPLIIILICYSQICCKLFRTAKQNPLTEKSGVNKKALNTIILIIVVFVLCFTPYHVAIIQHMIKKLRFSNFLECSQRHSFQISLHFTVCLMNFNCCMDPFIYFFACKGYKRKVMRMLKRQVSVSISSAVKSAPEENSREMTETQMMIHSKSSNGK
MC4R antag cAMP: MC4R antagonists of cAMP signaling, primary screen, cell-based, TR-FRET, antagonist arm of biased-ligand search; Melanocortin receptor 4 (Homo sapiens), P32245; MC4R-expressing cells, MTII-stimulated cAMP, LANCE TR-FRET; inhibition, % at 6.5 µM; 360,000 tested, 0.48% active; AID 540295, 2011;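 active = inhibition above its plate's cutoff, the mean of tested wells on that plate plus 3 SD, cut at about 29% in these data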;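 note: 0% = Melanotan II alone and 100% = Melanotan II plus saturating MCL0020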
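System – human MC4R-expressing U2OS cells · Also added – Melanotan II · Dosing – one concentration, 6.5 µM nominal · Timing – 30-min compound, 1-h challenge, 1-h detection, room temperature · Measured by – Eu-cAMP/anti-cAMP TR-FRET, emission 671 nm · Replicates – singlicate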
MC4R barr agon: MC4R agonists recruiting beta-arrestin, primary screen, cell-based, luminescence, agonist arm of biased-ligand search | Melanocortin receptor 4 (Homo sapiens), P32245 | U2OS MC4R beta-arrestin complementation; percent of melanotan II response, DMSO zero | activation, % at 8.9 µM | 360,000 tested, 0.98% active | AID 540308, 2011;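 active = activation above a per-plate cutoff, the mean activation of sample wells on that plate plus 3 SD, cut at about 8% in these data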
Active calls of the source: *; / = no result shown. Compounds with a hit are over-represented: about 2.8% of the library has one in this group of screens.

SMILES	m5-HT2A agonist	EBI2 block	MC4R antag cAMP	MC4R barr agon
Cc1nnc(SCC(=O)N2CCC(c3noc4ccc(F)cc34)CC2)s1	0	-9	1	-2
CCCc1nn(C)c(C(=O)Nc2ccc3ccccc3c2)c1Cl	-1	7	14	9.4*
Cc1cccc(OCC(=O)Nc2nc3ccc([N+](=O)[O-])cc3s2)c1C	-1	-9	17	9.1*
O=C(NC(=S)Nc1ccc(S(=O)(=O)N2CCCCC2)cc1)c1ccccc1	2	36	-2	6
O=C1c2ccccc2C(c2nnnn2-c2ccc3c(c2)OCCO3)N1Cc1ccco1 (stereo not given)	-3	-4	/	/
C#CCn1c(=NC(=O)c2ccc(S(=O)(=O)N3CCc4ccccc4C3)cc2)sc2cc(S(N)(=O)=O)ccc21	2	-2	-5	9.2*
O=C(Nc1nccs1)c1ccc(Cl)nc1	-1	-9	-5	0
COc1ccc(-c2cc(C(=O)Nc3cc(C)n(Cc4ccc(Cl)cc4)n3)no2)cc1OC	2	12	6	24*
Cc1ccc(C(=O)N2CCCCC2C(=O)O)cc1S(=O)(=O)N1CCCCC1 (stereo not given)	-2	-1	8	-1
C#CC(=O)N(c1cccc(OC)c1)C(C(=O)NC1CCCC1)c1cccs1 (stereo not given)	-8	53*	35*	8
CCN(C(=O)c1c([N+](=O)[O-])cnn1C)c1ccccc1	1	4	3	-1
O=C1OCc2ccc([N+](=O)[O-])cc21	0	-8	15	0
O=C(OCc1ccccc1)N1CCC2CC1c1ccc(/C=C/CCCCl)cc12 (stereo not given)	-2	4	/	/
Cc1ccc(S(=O)(=O)NN=Cc2ccco2)cc1	-5	0	4	-1
CSc1ccc(/C=N\NC(=O)CNc2ccc(C)cc2)cc1	-2	32	-3	-1
Cc1ccc(NC(=O)Nc2ccc3c(c2)N(C)C(=O)CS3)nc1	6	10	10	9.4*
Oc1ccc(Nc2nc(-c3cccnc3)cs2)cc1	-1	-3	2	-1
CCCN(CC(=O)Nc1ccccc1C)C(=O)c1ccc(S(=O)(=O)N2CCC(C)CC2)cc1	-1	5	20	0
COc1ccccc1NC(=O)Nc1nc(CC(=O)Nc2cc(F)ccc2F)cs1	-3	-3	2	-1
COc1ccc(S(=O)(=O)N(CCc2ccccc2)CC(=O)N/N=C/c2ccc3c(c2)OCO3)cc1	-4	8	1	2
CCCCCCn1c(SCC(=O)Nc2cc(C)on2)nc2ccccc2c1=O	3	12	10	12*
CCOC(=O)c1cc(NC(=O)c2cc(C)on2)cc(C(=O)OCC)c1	0	2	-1	31*
CC(C)[C@H](NC(=O)N1CCn2c1nc1ccccc12)C(=O)NCC1CCCO1 (stereo not given in full)	15*	4	4	-2
COC(=O)[C@@]12C[C@@H](CC(=O)NCc3cccc(C(F)(F)F)c3)C(=O)N(Cc3ccccc3)C1=CCC(C)(C)C2	-8	20	/	/
C=CCNc1nc(N2CCCCC2)c(C#N)c2c1CN(Cc1ccccc1)CC2	39*	13	11	-2
SMILES	m5-HT2A agonist	EBI2 block	MC4R antag cAMP	MC4R barr agon
COc1cccc(OC)c1-c1nn2c(-c3cc(-c4ccccc4)n[nH]3)nnc2s1	2	-5	-5	36*
CC(C)NS(=O)(=O)c1ccc(CCC(=O)N2CCCC2)cc1	-3	-8	-3	0
COc1ccc(N(C(=O)CCl)C(C(=O)NCCc2ccccc2)c2cccs2)cc1 (stereo not given)	7	30	28	12*
OC(c1ccc(F)c(F)c1)c1nc(-c2cnc3ccccc3c2)cs1 (stereo not given)	2	12	-4	0
O=C(/C=C/c1cccs1)c1ccc(N2CCOCC2)cc1	-1	45*	14	-1
COc1ccc(CC(=O)Nc2c(C(N)=O)oc3ccccc23)cc1OC	-6	-6	11	-2
Cc1ccc(NC(=O)c2ccc(Nc3c([N+](=O)[O-])cc([N+](=O)[O-])cc3[N+](=O)[O-])cc2)cc1	1	81*	6	-3
CCCCn1c(N)c(N(CC(C)C)C(=O)c2oc3c(Cl)cccc3c2C)c(=O)[nH]c1=O	2	25	0	0
COc1ccc2nc(C)cc(N/N=C/c3ccc(F)cc3)c2c1	2	-16	9	9.2*
O=C(NCCN1CCC(n2c(=O)[nH]c3ccccc32)CC1)c1cc(F)cc(F)c1	9	2	/	/
CC1(C(=O)NCc2ccc3c(c2)OCO3)CCN1C(=O)C1(c2ccc(Cl)cc2)CC1 (stereo not given)	-1	2	0	-3
CCc1c(C2(O)CCCCC2)[nH]c2ccc(C(=O)OC)cc12	1	-9	9	2
Cc1cccc(OCc2nnc(SCC(=O)Nc3ccc(C)c(C)c3)o2)c1	2	3	1	8.8*
COc1ccc(CNCCC(c2ccccc2)c2ccc3c(c2)OCO3)cc1 (stereo not given)	-3	2	0	9.1*
O=[N+]([O-])c1ccc(O)c(/C=N/Nc2ccc(Cl)nn2)c1	-7	77*	4	-2
COc1ccc(CCNC(=O)CN(c2cc(C)cc(C)c2)S(=O)(=O)c2c(C)noc2C)cc1OC	2	7	7	1
CCN(CC)c1ccc(/C=C2\SC(=O)N(C(C)C)C2=O)o1	3	56*	9	-2
CC(C)Oc1ccc(CNC(=O)Cn2c(=O)c3cccn3c3cccnc32)cc1	-1	0	8	-2
CNC(=S)N1N=C(c2ccc(C)cc2)CC1c1ccc(N(C)C)cc1 (stereo not given)	4	87*	-1	-2
Cc1ccc2oc(-c3ccc(NC(=O)c4ccc5c(c4)OCO5)cc3)nc2c1	-6	-4	6	0
Cc1cccc(NCC(=O)N/N=C/c2ccc(Br)cc2)c1	3	16	0	8.4*
Cc1cccc(C(=O)NCC(=O)OCc2nc(N)nc(Nc3ccccc3C)n2)c1	-9	-9	6	-2
C#CCOCCOCCOCCNc1nc(N2CCN(C(=O)CCCCCCCCCCNC(=O)[C@H]([C@@H](C)CC)n3cc(CCCCN=C(N)N)nn3)CC2)nc(N2CCN(C(=O)CCCCCCCCCCNC(=O)[C@H](CO)n3cc(CCCCCN)nn3)CC2)n1	2	-1	32*	-1
COc1ccc2c3c(ccc2c1)C(=O)/C(=C/O)CC3	6	-3	11	26*
COc1ccc(CNC(=O)C[C@@H]2C[C@H]3c4cc(NC(=O)C5CCC5)ccc4O[C@H]3[C@@H](CO)O2)cc1	9	-4	6	2

High-throughput results: PubChem BioAssay, several laboratories
